In ChEMBL document CHEMBL1165965, “Synthesis and structure-activity relationships of 1,2,3,4-tetrahydropyrido[2,3-b]pyrazines as potent and selective inhibitors of the anaplastic lymphoma kinase” (Bioorg Med Chem, 2010):

What was measured:
[1] = molecular target: T1, Inhibitor of nuclear factor kappa-B kinase subunit alpha (Homo sapiens) (UniProt O15111); experiment: Inhibition of IKK-alpha at 1 uM
T1 sequence (whole entry): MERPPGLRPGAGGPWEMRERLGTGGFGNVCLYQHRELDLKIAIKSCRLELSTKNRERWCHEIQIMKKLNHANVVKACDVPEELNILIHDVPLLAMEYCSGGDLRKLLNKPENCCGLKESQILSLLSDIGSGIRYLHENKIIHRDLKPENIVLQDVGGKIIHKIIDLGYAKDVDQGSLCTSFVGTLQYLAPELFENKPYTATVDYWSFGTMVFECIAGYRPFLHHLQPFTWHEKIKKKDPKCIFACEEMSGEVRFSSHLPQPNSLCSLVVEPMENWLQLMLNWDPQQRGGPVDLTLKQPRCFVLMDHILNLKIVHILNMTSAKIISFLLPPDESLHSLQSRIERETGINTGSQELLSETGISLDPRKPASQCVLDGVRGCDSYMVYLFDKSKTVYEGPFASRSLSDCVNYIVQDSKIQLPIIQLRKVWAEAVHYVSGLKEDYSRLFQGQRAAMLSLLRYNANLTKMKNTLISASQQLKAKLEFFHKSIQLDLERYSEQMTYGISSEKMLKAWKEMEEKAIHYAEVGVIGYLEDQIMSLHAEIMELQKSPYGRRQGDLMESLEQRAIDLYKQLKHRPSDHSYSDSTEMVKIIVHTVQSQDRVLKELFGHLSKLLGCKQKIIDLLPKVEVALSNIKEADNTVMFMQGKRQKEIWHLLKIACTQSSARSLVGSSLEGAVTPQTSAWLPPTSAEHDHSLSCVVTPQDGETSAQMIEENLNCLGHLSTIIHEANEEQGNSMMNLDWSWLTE

[2] = molecular target: T2, Serine/threonine-protein kinase Chk1 (Homo sapiens) (UniProt O14757); experiment: Inhibition of CHEK1 at 1 uM
T2 sequence (whole entry): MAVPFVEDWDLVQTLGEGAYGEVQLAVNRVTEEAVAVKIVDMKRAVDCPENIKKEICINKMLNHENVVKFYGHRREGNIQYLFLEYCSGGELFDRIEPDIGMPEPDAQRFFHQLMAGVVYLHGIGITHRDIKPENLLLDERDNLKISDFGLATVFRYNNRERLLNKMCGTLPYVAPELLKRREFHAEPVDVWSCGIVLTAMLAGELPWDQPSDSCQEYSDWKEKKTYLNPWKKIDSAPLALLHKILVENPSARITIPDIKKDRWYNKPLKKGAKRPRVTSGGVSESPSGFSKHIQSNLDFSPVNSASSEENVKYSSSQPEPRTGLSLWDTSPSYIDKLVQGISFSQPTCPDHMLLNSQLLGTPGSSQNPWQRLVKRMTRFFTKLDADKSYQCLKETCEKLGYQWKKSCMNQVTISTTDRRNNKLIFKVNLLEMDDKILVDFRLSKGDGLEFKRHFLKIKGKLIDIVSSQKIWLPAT

[3] = molecular target: T3, cGMP-dependent protein kinase 2 (Homo sapiens) (UniProt Q13237); experiment: Inhibition of PRKG2 at 1 uM
T3 sequence (whole entry): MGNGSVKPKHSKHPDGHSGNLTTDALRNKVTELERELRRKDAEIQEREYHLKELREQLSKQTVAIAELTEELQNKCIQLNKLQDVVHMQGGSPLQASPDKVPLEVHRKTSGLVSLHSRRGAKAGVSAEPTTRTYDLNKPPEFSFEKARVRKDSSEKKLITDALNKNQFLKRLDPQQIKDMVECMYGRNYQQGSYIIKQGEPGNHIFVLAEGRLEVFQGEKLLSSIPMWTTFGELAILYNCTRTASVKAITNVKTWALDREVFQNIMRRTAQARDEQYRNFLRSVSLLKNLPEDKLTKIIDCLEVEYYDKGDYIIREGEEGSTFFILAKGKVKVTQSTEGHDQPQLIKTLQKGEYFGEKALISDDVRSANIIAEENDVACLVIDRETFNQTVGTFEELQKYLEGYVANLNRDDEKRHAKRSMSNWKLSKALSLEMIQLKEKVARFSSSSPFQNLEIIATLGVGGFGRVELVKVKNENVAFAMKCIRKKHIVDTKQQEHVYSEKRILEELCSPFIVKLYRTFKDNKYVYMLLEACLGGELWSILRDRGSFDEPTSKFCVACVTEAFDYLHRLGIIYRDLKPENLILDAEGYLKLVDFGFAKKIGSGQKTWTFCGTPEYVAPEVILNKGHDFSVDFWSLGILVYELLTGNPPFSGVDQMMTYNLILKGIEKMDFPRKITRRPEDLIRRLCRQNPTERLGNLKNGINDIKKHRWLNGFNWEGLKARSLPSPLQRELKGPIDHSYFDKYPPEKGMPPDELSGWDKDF

[4] = molecular target: Epidermal growth factor receptor (Homo sapiens) (UniProt P00533); experiment: Inhibition of EGFR at 1 uM
Procedure, shortened: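 Single-concentration screen using Ambit Bioscience KINOMEscan technology across a panel of 250–400 kinases. Per-kinase inhibition from this screen was summarized as S(90), the fraction of kinases inhibited by more than 90%.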

Measured: inhibition

Sequence of Epidermal growth factor receptor (Homo sapiens) (P00533 whole entry): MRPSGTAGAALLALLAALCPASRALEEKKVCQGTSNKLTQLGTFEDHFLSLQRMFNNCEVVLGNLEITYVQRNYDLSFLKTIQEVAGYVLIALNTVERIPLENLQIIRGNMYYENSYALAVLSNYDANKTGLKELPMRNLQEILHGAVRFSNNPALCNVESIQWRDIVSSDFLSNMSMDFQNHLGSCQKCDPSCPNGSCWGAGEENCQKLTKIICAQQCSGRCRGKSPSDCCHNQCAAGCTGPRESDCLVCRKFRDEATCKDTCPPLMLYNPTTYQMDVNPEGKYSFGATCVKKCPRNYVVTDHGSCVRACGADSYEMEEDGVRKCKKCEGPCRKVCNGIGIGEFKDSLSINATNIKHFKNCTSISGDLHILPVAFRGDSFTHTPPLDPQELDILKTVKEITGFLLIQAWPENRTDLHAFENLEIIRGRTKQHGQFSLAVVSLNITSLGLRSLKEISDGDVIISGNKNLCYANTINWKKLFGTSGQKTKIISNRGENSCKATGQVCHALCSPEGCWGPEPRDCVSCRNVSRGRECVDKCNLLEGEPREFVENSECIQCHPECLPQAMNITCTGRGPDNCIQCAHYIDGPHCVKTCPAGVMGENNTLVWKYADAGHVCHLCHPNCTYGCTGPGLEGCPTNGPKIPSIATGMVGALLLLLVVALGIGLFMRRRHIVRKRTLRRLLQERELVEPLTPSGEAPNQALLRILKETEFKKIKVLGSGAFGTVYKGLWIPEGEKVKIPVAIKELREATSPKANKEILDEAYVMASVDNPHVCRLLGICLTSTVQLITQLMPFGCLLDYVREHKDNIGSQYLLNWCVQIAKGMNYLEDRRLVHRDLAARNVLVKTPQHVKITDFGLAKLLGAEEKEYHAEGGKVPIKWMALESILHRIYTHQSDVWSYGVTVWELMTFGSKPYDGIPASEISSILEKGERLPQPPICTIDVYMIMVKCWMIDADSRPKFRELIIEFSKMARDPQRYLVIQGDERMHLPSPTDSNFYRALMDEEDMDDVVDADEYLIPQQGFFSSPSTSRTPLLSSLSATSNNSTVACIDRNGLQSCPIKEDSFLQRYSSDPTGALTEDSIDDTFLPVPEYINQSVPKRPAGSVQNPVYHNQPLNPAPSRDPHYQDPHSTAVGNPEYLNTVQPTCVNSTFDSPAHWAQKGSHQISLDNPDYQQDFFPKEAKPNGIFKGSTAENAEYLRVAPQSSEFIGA

FC(F)(F)c1ccc(Cl)cc1CN1CCNc2ncc(-c3ccnc(N4CCNCC4)c3)cc21
< 50%: all assays above

CN1CCN(c2ccc(-c3cnc4c(c3)N(Cc3cc(Cl)ccc3Cl)CCN4)cn2)CC1
< 50%: all assays above

COC1CCN(C(=O)c2ccc(-c3cnc4c(c3)N(Cc3cc(Cl)ccc3C(F)(F)F)CCN4)cc2)CC1
< 50%: [3] | [4]

O=C(c1ccc(-c2cnc3c(c2)N(Cc2cc(Cl)ccc2C(F)(F)F)CCN3)cc1)N1CCCCC1
< 50%: [3] | [4]

O=C(O)c1ccc(-c2cnc3c(c2)N(Cc2cc(Cl)ccc2C(F)(F)F)CCN3)cc1
< 50%: [3] | [4]

CN1CCN(c2ccc(-c3cnc4c(c3)N(Cc3cc(F)ccc3F)CCN4)cn2)CC1
< 50%: all assays above

O=C(c1ccc(-c2cnc3c(c2)N(Cc2cc(Cl)ccc2C(F)(F)F)CCN3)cc1)N1CCC(N2CCCC2)CC1
< 50%: [3] | [4]

CN1CCN(c2ccc(-c3cnc4c(c3)N(Cc3c(F)ccc(F)c3Cl)CCN4)cn2)CC1
< 50%: all assays above

CC(=O)N1CCN(c2cc(-c3cnc4c(c3)N(Cc3cc(Cl)ccc3C(F)(F)F)CCN4)ccn2)CC1
< 50%: all assays above

CN1CCN(c2ccc(-c3cnc4c(c3)N(Cc3cc(Cl)ccc3C(F)(F)F)CCN4)cn2)CC1
< 50%: all assays above
